# ChEMBL document CHEMBL4017489, “Design, Synthesis, and Evaluation of New Selective NM23-H2 Binders as c-MYC Transcription Inhibitors via Disruption of the NM23-H2/G-Quadruplex Interaction” (J Med Chem, 2017)
# How the values were obtained:
# [1] = test system: SiHa; experiment: Induction of apoptosis in human SiHa cells assessed as necrotic cells at 1 uM after 48 hrs by Annexin V-FITC/propidium iodide based flow cytometric analysis (reference value: 0.3%); assay type: functional
# [2] = test system: SiHa; experiment: Antitumor activity against human SiHa cells xenografted in BALB/C nude mouse assessed as tumor growth inhibition at 5 mg/kg, ip administered daily after 3 weeks relative to control; assay type: functional; details: 504 h, read-out: TGI
# [3] = test system: Mus musculus; experiment: Toxicity in BALB/C nude mouse xenografted with human SiHa cells assessed as distress at 2.5 to 5 mg/kg, ip administered daily after 3 weeks; assay type: organism-based; details: in vivo, 504 h
# Procedure, shortened: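 SiHa cells implanted in the right armpit of BALB/c nu/nu mice. At approximately 50 mm3, mice randomized (n = 8/group) to vehicle, compound 2.5 or 5.0 mg/kg, or doxorubicin 1.0 mg/kg, given ip daily for 3 weeks. Body weight and signs of pain, distress or discomfort monitored; tumors excised and weighed. Data given as mean ± SEM, t test against vehicle.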
compound,measurement,setting,value
CN(C)CCCNc1cc2nc3n(c(=O)c2cc1F)CC/C3=C\c1ccc(OCc2ccccc2)cc1O,Activity,[1],1.3%
same,inhibition in vivo at 5 mg/kg,[2],64.8%
same,Activity,[3],Non-Toxic
